ChEMBL document CHEMBL1255303, “In vitro and in vivo antifungal activities of T-2307, a novel arylamidine” (2008)
In brackets after ≈: the same amount, converted by molar mass. Activity calls are given as the source filed them. The rule behind the calls is not given here. Starred links: 1 amine or outer side, 2 acyl side, 3 side chain; linkers in the order of their positions; H or OH if unused. Positions of bridges follow the written chain, without caps; N, C: chain ends. Non-standard residues stand in square brackets, D forms with d. Residues, ends and D or L forms follow the SMILES beside them. *: point of attachment. hTyr(3S-OH,4S-OH,3'-OSO3H) = N[C@H](C(=O)O)[C@H](O)[C@@H](O)c1ccc(O)c(OS(=O)(=O)O)c1; Orn(4R-OH,5R-OH) = O=C([C@H](C[C@@H](O)[C@@H](O)N[*:3])N[*:1])[*:2]; Pro(3S-OH,4S-Me) = C[C@H]1CN[C@H](C(=O)O)[C@H]1O; X1 = CCCCCOc1ccc(-c2cc(-c3ccc(C(=O)*)cc3)no2)cc1; Gln(3R-OH) = NC(=O)C[C@@H](O)[C@H](N)C(=O)O; Hyp = O=C(O)[C@@H]1C[C@@H](O)CN1

Key:
Aspergillus fumigatus [1] = assay: Antifungal activity against Aspergillus fumigatus ATCC 16424 after 48 hrs by broth microdilution method; assay type: functional; conditions: ATCC 16424, 48 h
Procedure, shortened: (§1)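 CLSI M27-A2 (yeasts) or M38-A (A. fumigatus) broth microdilution in RPMI 1640 buffered to pH 7.0 with 0.165 M MOPS. Final inocula were 0.65–2.5 × 10^3 CFU/ml for yeasts and 0.87–3.8 × 10^4 CFU/ml for filamentous fungi. Incubation was at 35°C for about 48 h (72 h for C. neoformans). MIC was the lowest concentration giving a prominent (~50%) turbidity drop versus growth control; amphotericin B required complete inhibition.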

Aspergillus fumigatus [2] = assay: Antifungal activity against Aspergillus fumigatus IFM 46895 infected ICR mouse assessed as delay in mortality of mouse at 1 mg/kg after 6 days; assay type: functional, organism-based; set-up: dose 1 mg/kg
Procedure, shortened: (§2)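 Male ICR mice, 4 weeks old and SPF, were made neutropenic with intraperitoneal cyclophosphamide. The schedule was 200 mg/kg on day −3 (day −4 for Cryptococcus) plus 100 mg/kg on day +1. Infection was by tail-vein injection of 0.2 ml suspension: C. albicans 3.0 × 10^4, C. neoformans 9.1 × 10^4, A. fumigatus conidia 8.4 × 10^4 CFU/mouse. Drugs were given subcutaneously once daily for 7 days from 2 h post-infection; controls received saline. Groups had 8–10 mice.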

Aspergillus nidulans = assay: Antifungal activity against Aspergillus nidulans NBRC 33017 after 48 hrs by broth microdilution method; assay type: functional; conditions: NBRC 33017, 48 h
Procedure, shortened: (§3)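 CLSI M27-A2 (yeasts) / M38-A (moulds) broth microdilution in RPMI 1640 buffered to pH 7.0 with 0.165 M MOPS. Malassezia furfur got the same medium supplemented with glucose, bile salts, glycerol, glycerol monostearate and Tween 20. Final inoculum 0.65 × 10^3–2.5 × 10^3 CFU/ml for yeasts and 0.87 × 10^4–3.8 × 10^4 CFU/ml for filamentous fungi. Incubation at 35°C except M. racemosus and F. solani, which were held at 30°C.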

Candida albicans [3] = assay: Antifungal activity against Candida albicans ATCC 64124 after 47 hrs by broth microdilution method; assay type: functional; conditions: ATCC 64124, 47 h
Procedure, shortened: (§4)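 Fluconazole-resistant or susceptible-dose-dependent ATCC C. albicans strains were tested by CLSI M27-A2 broth microdilution in RPMI 1640–0.165 M MOPS, pH 7.0, with a final inoculum of 1.1–1.5 × 10^3 CFU/ml at 35°C for about 47 h. MIC was the lowest concentration with a prominent (~50%) turbidity decrease relative to growth control; amphotericin B was read at complete inhibition.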

Aspergillus flavus = assay: Antifungal activity against Aspergillus flavus NBRC 6343 after 48 hrs by broth microdilution method; assay type: functional; conditions: NBRC 6343, 48 h; procedure, shortened: as §3
Scedosporium boydii = assay: Antifungal activity against Pseudallescheria boydii NBRC 32229 after 72 hrs by broth microdilution method; assay type: functional; conditions: NBRC 32229, 72 h; procedure, shortened: as §3
Candida parapsilosis [4] = assay: Antifungal activity against Candida parapsilosis NBRC 10219 after 48 hrs by broth microdilution method; assay type: functional; conditions: Lodderomyces parapsilosis, NBRC 10219, 48 h; procedure, shortened: as §1
Aspergillus fumigatus [5] = assay: Antifungal activity against Aspergillus fumigatus clinical isolates after 48 hrs by broth microdilution method; assay type: functional
Procedure, shortened: (§5)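 Clinical isolates from Japanese hospitals or culture collections were tested by broth microdilution in RPMI 1640-MOPS. Inoculum was 0.57 × 10^3–2.5 × 10^3 CFU/ml for yeasts and 0.4 × 10^4–3.3 × 10^4 CFU/ml for filamentous fungi. Incubation was at 35°C for about 48 h, or 72 h where footnoted. Results were summarised as MIC range, MIC50 and MIC90.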

Nakaseomyces glabratus = assay: Antifungal activity against Candida glabrata ATCC 90030 after 48 hrs by broth microdilution method; assay type: functional; conditions: ATCC 90030, 48 h; procedure, shortened: as §3
Aspergillus terreus = assay: Antifungal activity against Aspergillus terreus NBRC 33026 after 48 hrs by broth microdilution method; assay type: functional; conditions: NBRC 33026, 48 h; procedure, shortened: as §3
Cryptococcus neoformans [6] = assay: Antifungal activity against Cryptococcus neoformans TIMM 0354 after 72 hrs by broth microdilution method; assay type: functional; conditions: TIMM 0354, 72 h; procedure, shortened: as §1
Candida albicans [7] = assay: Antifungal activity against Candida albicans ATCC MYA-574 after 47 hrs by broth microdilution method; assay type: functional; conditions: ATCC MYA-574, 47 h
Procedure, shortened: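 Fluconazole-resistant or susceptible-dose-dependent C. albicans ATCC strains were tested by broth microdilution in RPMI 1640-MOPS. Inoculum was 1.1 × 10^3–1.5 × 10^3 CFU/ml, with incubation at 35°C for about 47 h. Yeast MIC was read as about 50% turbidity decrease relative to growth control, except amphotericin B, read at complete inhibition.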

Saccharomyces cerevisiae = assay: Antifungal activity against Saccharomyces cerevisiae ATCC 24657 after 48 hrs by broth microdilution method; assay type: functional; conditions: ATCC 24657, 48 h; procedure, shortened: as §3
Cryptococcus neoformans [8] = assay: Antifungal activity against Cryptococcus neoformans ATCC 90113 after 72 hrs by broth microdilution method; assay type: functional; conditions: ATCC 90113, 72 h; procedure, shortened: as §3
Lichtheimia corymbifera = assay: Antifungal activity against Absidia corymbifera NBRC 4009 after 24 hrs by broth microdilution method; assay type: functional; conditions: NBRC 4009, 24 h; procedure, shortened: as §3
Aspergillus fumigatus [9] = assay: Antifungal activity against Aspergillus fumigatus IFM 46895 infected ICR mouse after 6 days; assay type: functional; conditions: IFM 46895, 144 h; procedure, shortened: as §2
Candida albicans [10] = assay: Antifungal activity against Candida albicans ATCC MYA-573 after 47 hrs by broth microdilution method; assay type: functional; conditions: ATCC MYA-573, 47 h; procedure, shortened: as §4
Candida albicans [11] = assay: Antifungal activity against Candida albicans ATCC 10261 after 48 hrs by broth microdilution method; assay type: functional; conditions: ATCC 10261, 48 h; procedure, shortened: as §3
Candida albicans [12] = assay: Antifungal activity against Candida albicans clinical isolates after 48 hrs by broth microdilution method; assay type: functional; procedure, shortened: as §5
Candida tropicalis = assay: Antifungal activity against Candida tropicalis IFO 1400 after 48 hrs by broth microdilution method; assay type: functional; conditions: IFO 1400, 48 h; procedure, shortened: as §3
Candida parapsilosis [13] = assay: Antifungal activity against Candida parapsilosis clinical isolates after 48 hrs by broth microdilution method; assay type: functional; conditions: Lodderomyces parapsilosis
Procedure, shortened: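 Japanese hospital Candida isolates were tested by CLSI M27-A2 broth microdilution in RPMI 1640–MOPS, pH 7.0, with inocula of 0.57–2.5 × 10^3 CFU/ml at 35°C for about 48 h. Inocula came from 24-h potato dextrose agar cultures. MIC was the lowest concentration with about 50% turbidity reduction versus growth control (complete inhibition for amphotericin B). Range, MIC50 and MIC90 were reported.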

Candida albicans [14] = assay: Antifungal activity against Candida albicans ATCC 90028 after 48 hrs by broth microdilution method; assay type: functional; conditions: ATCC 90028, 48 h; procedure, shortened: as §3
Candida albicans [15] = assay: Antifungal activity against Candida albicans TIMM 1623 infected ICR mouse after 6 days; assay type: functional; conditions: TIMM 1623, 144 h; procedure, shortened: as §2

## CCCCCOc1ccc(-c2cc(-c3ccc(C(=O)N[C@H]4C[C@@H](O)[C@@H](O)NC(=O)[C@@H]5[C@@H](O)[C@@H](C)CN5C(=O)[C@H]([C@H](O)CC(N)=O)NC(=O)[C@H]([C@H](O)[C@@H](O)c5ccc(O)c(OS(=O)(=O)O)c5)NC(=O)[C@@H]5C[C@@H](O)CN5C(=O)[C@H]([C@@H](C)O)NC4=O)cc3)no2)cc1 [MICAFUNGIN] (X1-[Orn(4R-OH,5R-OH)]T[Hyp][hTyr(3S-OH,4S-OH,3'-OSO3H)][Gln(3R-OH)][Pro(3S-OH,4S-Me)]; lactam 1-C)
Aspergillus fumigatus [1]
  MFC: > 64 µg/mL
  MIC: 0.0313 µg/mL (≈ 0.0246 µM)
Aspergillus fumigatus [2]
  Activity: Active
Aspergillus nidulans
  MFC: > 64 µg/mL
  MIC: 0.0313 µg/mL (≈ 0.0246 µM)
Candida albicans [3]
  MIC: 0.0625 µg/mL (≈ 0.0492 µM)
Aspergillus flavus
  MFC: > 64 µg/mL
  MIC: 0.0625 µg/mL (≈ 0.0492 µM)
Scedosporium boydii
  MFC: > 64 µg/mL
  MIC: 0.5 µg/mL (≈ 0.394 µM)
Candida parapsilosis [4]
  MFC: > 32 µg/mL
  MIC: 2 µg/mL (≈ 1.57 µM)
Aspergillus fumigatus [5]
  MIC: 0.0313 µg/mL (≈ 0.0246 µM)
  MIC50: 0.0313 µg/mL (≈ 0.0246 µM)
  MIC90: 0.0313 µg/mL (≈ 0.0246 µM)
Nakaseomyces glabratus
  MFC: 0.0313 µg/mL (≈ 0.0246 µM)
  MIC: 0.0313 µg/mL (≈ 0.0246 µM)
Aspergillus terreus
  MFC: > 64 µg/mL
  MIC: 0.0313 µg/mL (≈ 0.0246 µM)
Cryptococcus neoformans [6]
  MFC: > 64 µg/mL
  MIC: > 64 µg/mL
Candida albicans [7]
  MIC: 0.0625 µg/mL (≈ 0.0492 µM)
Saccharomyces cerevisiae
  MFC: 1 µg/mL (≈ 0.787 µM)
  MIC: 0.5 µg/mL (≈ 0.394 µM)
Cryptococcus neoformans [8]
  MFC: > 64 µg/mL
  MIC: > 64 µg/mL
Lichtheimia corymbifera
  MFC: > 64 µg/mL
  MIC: 32 µg/mL (≈ 25.2 µM)
Aspergillus fumigatus [9]
  ED50: 0.699 mg/kg
Candida albicans [10]
  MIC: 0.0625 µg/mL (≈ 0.0492 µM)
Candida albicans [11]
  MFC: 0.25 µg/mL (≈ 0.197 µM)
  MIC: 0.0313 µg/mL (≈ 0.0246 µM)
Candida albicans [12]
  MIC50: 0.0625 µg/mL (≈ 0.0492 µM)
  MIC90: 0.125 µg/mL (≈ 0.0984 µM)
Candida tropicalis
  MFC: > 64 µg/mL
  MIC: 0.0625 µg/mL (≈ 0.0492 µM)
Candida parapsilosis [13]
  MIC50: 2 µg/mL (≈ 1.57 µM)
  MIC90: 4 µg/mL (≈ 3.15 µM)
Candida albicans [14]
  MFC: 0.125 µg/mL (≈ 0.0984 µM)
  MIC: 0.0313 µg/mL (≈ 0.0246 µM)
Candida albicans [15]
  ED50: 0.182 mg/kg
